# Assay outcomes from PubChem.
# The list is not random: actives were taken first. Their share in the collection is about 2.2%.
# RBBP9 inh: inhibitors of human serine hydrolase RBBP9; O75884; recombinant RBBP9, FP-Rh probe fluorescence polarization; inhibition, % at 7.94 µM; hit rate 0.2% among 220,000;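 active means inhibition above the campaign mean of all tested compounds plus 3 SD, cut at about 14% in these data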
#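 Measured by – fluorescence polarization · Test system – RBBP9 protein · Input – 2.5 µM RBBP9 dispensing solution, before mixing · Measure – percent inhibition from mP, scaled between DMSO and no-protein wells · Benchmarks – DMSO-treated enzyme wells and wells lacking RBBP9 · Times – preincubation 30 min plus labeling 45 min at 25 °C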
# EBV gp42 block: blocks Epstein-Barr virus glycoprotein 42 binding; Q1HVG2; Fluorescence polarization binding assay, mP read-out; inhibition, % (tested at 21.74 µM); hit rate 0.42% among 220,000; AID 1085; in the data active means inhibition above about 50%
# MCL1 BIM primary: inhibitors of human MCL1 binding to BIM-BH3 peptide | Q07820 | GST-MCL1 / FITC-Bim-BH3 fluorescence polarization | inhibition, % at 10.9 µM | hit rate 0.68% among 320,000 | AID 2057;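 active means inhibition above the mean inhibition of all tested compounds plus 3 SD, set per campaign, cut at about 40% in these data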;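 further: higher means more loss of mP so more displacement of Bim peptide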
# Target sequence (Q07820 whole entry, looked up): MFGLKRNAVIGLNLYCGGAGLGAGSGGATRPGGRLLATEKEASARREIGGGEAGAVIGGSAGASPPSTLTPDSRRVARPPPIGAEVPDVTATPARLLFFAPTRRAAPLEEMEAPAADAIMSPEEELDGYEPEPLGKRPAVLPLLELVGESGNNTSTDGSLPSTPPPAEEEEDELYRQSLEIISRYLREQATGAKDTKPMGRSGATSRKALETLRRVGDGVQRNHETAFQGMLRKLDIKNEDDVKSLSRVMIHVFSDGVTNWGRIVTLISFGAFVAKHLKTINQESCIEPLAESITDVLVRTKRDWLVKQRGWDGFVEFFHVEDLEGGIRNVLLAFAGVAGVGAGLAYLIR
# Mcl1 Noxa PPI: Mcl-1/Noxa interaction inhibition | Q07820 | TR-FRET Mcl-1/Noxa peptide binding, 2 h | inhibition, % at 21.7 µM | hit rate 1.5% among 220,000 | AID 1022;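 active means compounds that cut the protein-peptide binding signal by more than 50% relative to plate controls in a single-dose test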;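 further: His-tagged Mcl-1 with rhodamine Noxa BH3 peptide and terbium anti-His antibody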
# Mcl1 Bid PPI: disrupts binding of human Mcl-1 to Bid peptide; Q07820; TR-FRET Mcl-1/Bid-Dy647 peptide binding, 1536-well; inhibition, % at 21.7 µM; hit rate 0.97% among 220,000; AID 1021;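 active means compounds that cut the binding signal by more than half at the single screening dose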;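 further: His-tagged Mcl-1 with europium anti-His antibody binding Bid BH3 peptide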
# Mcl-1 Bim block: disrupts Bim peptide binding to human Mcl-1 | Q07820 | Bead-based flow cytometry, Bim peptide-Mcl-1 binding | inhibition, % at 10 µM | hit rate 0.1% among 190,000 | AID 1009; in the data active means inhibition above about 40%
# Numbers stand for hits; 0 = inactive; - = no result given; + = active, no number.
SMILES,RBBP9 inh,EBV gp42 block,MCL1 BIM primary,Mcl1 Noxa PPI,Mcl1 Bid PPI,Mcl-1 Bim block
COc1cc(/C=C(\CC(=O)O)c2nc3ccccc3s2)cc(OC)c1O,0,0,0,58,0,0
O=c1cc(-c2ccccc2Cl)oc2c(NS(=O)(=O)c3cc(Cl)cc(Cl)c3O)ccc(O)c12,0,0,0,110,70,0
Cn1cccc1Cc1nnc(SCC(=O)Nc2cccc(Cl)c2)n1-c1ccc(F)cc1,0,0,0,0,65,0
CC(=O)OCCn1c2nc(=O)[nH]c(=O)c-2nc2cc(C)c(C)cc21,0,0,-,0,96,-
CCCCn1c(=O)nc2n(-c3ccccc3)c3ccccc3cc-2c1=O,0,0,0,0,64,0
CC(C)OC(=O)/C(C#N)=C/c1cn(Cc2ccccc2)c2ccccc12,0,0,0,0,0,0
CCN(CC(=O)Nc1cccc(OC)c1)CC(=O)Nc1cccc2ccccc12,-,-,0,-,-,-
Cc1ccc(C(=O)NCC(c2ccc(F)cc2)N2CCOCC2)cc1 (configuration not stated),0,0,0,0,0,-
O=C1NN(c2cccc(Br)c2)C(=O)/C1=C/c1ccc(-c2cc([N+](=O)[O-])ccc2O)o1,0,101,0,101,98,-
O=C1/C(=C/c2ccccn2)SC(=S)N1c1ccc(O)cc1,0,0,0,77.2,0,-
O=C1Nc2cc(Cl)cnc2N2CCCC12 (configuration not stated),0,72,43,60,0,0
COc1ccccc1C(=O)NCCC(=O)NCC1COc2ccccc2O1 (configuration not stated),-,-,0,-,-,-
O=C(CSc1nncs1)Nc1ccc(N2CCCCC2)cc1,-,-,0,-,-,-
O=c1oc2ccccc2c(Nc2ccc3ccccc3c2)c1[N+](=O)[O-],0,0,0,67,0,0
COc1cccc(-c2cc(C(=O)NCc3ccco3)c3ccccc3n2)c1,-,-,0,-,-,-
O=C1c2cccnc2C(Nc2ccc(F)c(Cl)c2)N1Cc1cccs1 (configuration not stated),0,0,0,0,52,0
CC1=C(C(=O)OC2CCC(C)CC2)C(c2ccc(O)c([N+](=O)[O-])c2)NC(=O)N1 (configuration not stated),-,-,0,-,-,-
Cc1cccn2c(=O)c3cc(C(=O)NCCCn4ccnc4)n(C)c3nc12,0,0,46.8,0,0,0
COc1cccc(/C=N/NC(=O)NC2CCCCC2)c1O,0,0,0,0,0,-
Cc1cccc(NC(=O)CSc2nnc(-c3ccco3)o2)c1C,0,0,0,54,0,0
Cc1ccc(C)c(NC(=O)Cn2nc(-c3ccccc3)nc2-c2ccccc2)c1,0,0,0,0,56,0
O=c1c2ccccc2sc2nc(C3CCCCC3)n(Cc3ccco3)c(=O)c12,0,0,-,0,67,0
O=[N+]([O-])c1ccc(Cl)cc1N/N=C/c1ccncc1,-,-,0,-,-,-
CN(CCc1ccccn1)C(=O)CCC1CCCN(C(=O)NC2CCCCC2)C1 (configuration not stated),0,0,0,0,0,57.0
COc1ccc2c(c1)CC/C(=C\Nc1ccc3c(c1)OCO3)C2=O,0,0,0,73.4,0,0
SMILES,RBBP9 inh,EBV gp42 block,MCL1 BIM primary,Mcl1 Noxa PPI,Mcl1 Bid PPI,Mcl-1 Bim block
Cc1nc(-n2nnc3ccccc32)c2c3c(sc2n1)CCCC3,0,0,0,0,0,0
Cc1cnc(C(=O)NC2CC(C)(C)Cc3c2cnn3-c2cccc(F)c2)cn1 (configuration not stated),-,-,0,-,-,-
COc1ccccc1NS(=O)(=O)c1ccc(C(=O)OCC(=O)NCc2ccco2)cc1,0,0,0,55,0,0
O=c1c(C(c2ccc(O)cc2)c2c(O)nc3n(c2=O)CCS3)c(O)nc2n1CCS2,0,0,0,60,0,0
O=C(CN1C(=O)c2cccc3cccc(c23)C1=O)N1CCCCCC1,0,0,0,0,0,0
CC(C)OCCCN1CC(=O)N2C(c3ccccc3)c3[nH]c4ccccc4c3C[C@H]2C1=O (some centres not stated),-,-,0,-,-,-
Oc1ccccc1CNc1ccc(OC(F)(F)F)cc1,0,0,0,57.5,0,0
O=C(NCCOc1ccccc1)C1CCC(=O)N(CCCN2CCOCC2)C1 (configuration not stated),-,-,0,-,-,-
COc1ccc(OC)c(NC(=O)COC(=O)c2ccc(OC)c(S(=O)(=O)N3CCOCC3)c2)c1,-,-,0,-,-,-
